For data set [1], the species on record is Rattus norvegicus. Briefly: (§1) Lysozyme-conjugated prodrugs: in vitro stability at pH 7.4. In kind it is functional. The essentials: (§2)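 Conjugate incubated 24 h in pH 5.0 buffer, pH 7.4 buffer, or plasma buffered at pH 7.4. Samples were deproteinized with ACN, MeOH or 2 N HCl, centrifuged, and analyzed by RP-HPLC against an internal standard. Release is % parent drug = parent/(parent + derivative) from IS-normalized peak-area ratios, mean of at least two separate incubations.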

The species entered for data set [2] is Rattus norvegicus. The data set is described as §1. It counts as functional. In short, it runs like this:
as §2
The source holds these as a separate data set.

The species entered for data set [3] is Rattus norvegicus. Described as §1. It counts as functional. The essentials:
as §2
The source holds these as a separate data set.

For data set [4], the species on record is Rattus norvegicus. Briefly: (§3) Lysozyme-conjugated prodrugs: in vitro stability at pH 5. In kind it is ADME. The essentials: as §2
Data set [5] is filed under the species Rattus norvegicus. Described as §3. In kind it is functional. The essentials: as §2
Data set [6] is filed under the species Rattus norvegicus. The data set is described as §1. It counts as functional. The essentials:
as §2
This is another data set of the same source.

Data set [7] is filed under the species Rattus norvegicus. The description is as §3. In kind it is functional. In short, it runs like this: as §2
The source holds these as a separate data set.

The species entered for data set [8] is Rattus norvegicus. Briefly: Lysozyme-conjugated prodrugs: in vitro stability in lysosomal lysate at pH 5. It counts as functional. In short, it runs like this: (§4)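 Lysosomes isolated from pooled male Wistar rat kidney cortex by differential centrifugation, then lysed by 10 freeze–thaw cycles in liquid N2. 100 μL lysate diluted to 1.0 mL with 0.1 M phosphate buffer, pH 5.0 or 7.4. Samples were deproteinized and analysed by RP-HPLC against an internal standard. Parent drug released after 24 h, as a percentage, mean of ≥2 incubations.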

The species entered for data set [9] is Rattus norvegicus. The data set is described as §3. In kind it is functional. In short, it runs like this:
as §2
This is another data set of the same source.

The species entered for data set [10] is Rattus norvegicus. The data set is described as §1. It counts as functional. The essentials:
as §2
This is another data set of the same source.

The species named for data set [11] is Rattus norvegicus. The data set is described as follows: Lysozyme-conjugated prodrugs: in vitro stability in rat cortical homogenate at pH 5. It counts as functional. The essentials:
(§5)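 Renal cortices from three male Wistar rats were perfused, pooled, homogenized in 0.3 M sucrose and lysed by 10 freeze–thaw cycles. Conjugate was incubated with 250 μL homogenate in 0.1 M phosphate buffer, pH 5.0 or 7.4, to 1.0 mL for 24 h. Samples were deproteinized and analyzed by HPLC with internal standard. Release is % parent compound, mean of ≥2 incubations.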

The species named for data set [12] is Rattus norvegicus. Briefly: Lysozyme-conjugated prodrugs: in vitro stability in lysosomal lysate at pH 7.4. In kind it is functional. In short, it runs like this:
as §4

Data set [13] is filed under the species Rattus norvegicus. The data set is described as follows: Lysozyme-conjugated prodrugs: in vitro stability in buffered plasma at pH 7.4. It counts as functional. In short, it runs like this:
as §2

The species entered for data set [14] is Rattus norvegicus. The data set is described as follows: Lysozyme-conjugated prodrugs: in vitro stability in rat cortical homogenate at pH 7.4. In kind it is functional. In short, it runs like this:
as §5

SMILES strings stand for the structures. Several values for one entry are separate records, joined by “and”; a condition that tells them apart may be missing. Identical values can stand only once. Bounds are passed on as bounds.

On to `COc1ccc2cc(C(C)C(=O)NC(Cc3ccc(O)cc3)C(=O)O)ccc2c1` (configuration not stated), for which the Drug release in the data set filed under Rattus norvegicus [1], in the data set listed under Rattus norvegicus [2], in the data set listed under Rattus norvegicus [3], in the data set listed under Rattus norvegicus [4], in the data set filed under Rattus norvegicus [5] and in the data set filed under Rattus norvegicus [6] was under 1% throughout. Moreover, the Drug release in the data set filed under Rattus norvegicus [7] was under 1%.

Turning to `COc1ccc2cc([C@H](C)C(=O)O)ccc2c1` [NAPROXEN], the Drug release is 0% in the data set filed under Rattus norvegicus [1]; “Stable” in the data set filed under Rattus norvegicus [8]; “Stable” in the data set filed under Rattus norvegicus [9]; “Stable” in the data set filed under Rattus norvegicus [10]; 0% in the data set listed under Rattus norvegicus [2]; 0% in the data set filed under Rattus norvegicus [3]. The Drug release in the data set listed under Rattus norvegicus [4] is given as 0%; in the data set listed under Rattus norvegicus [5], 0%; in the data set listed under Rattus norvegicus [6], 0%; in the data set filed under Rattus norvegicus [11], “Stable”; in the data set listed under Rattus norvegicus [7], 0%; in the data set listed under Rattus norvegicus [12] it was “Stable”. Also, the Drug release result in the data set filed under Rattus norvegicus [13] and in the data set filed under Rattus norvegicus [14] was “Stable” throughout.

With `COc1ccc2c(c1)c(CC(=O)O)c(C)n2C(=O)c1ccc(Cl)cc1`, the Drug release result in the data set listed under Rattus norvegicus [8], in the data set listed under Rattus norvegicus [9], in the data set filed under Rattus norvegicus [10], in the data set filed under Rattus norvegicus [11], in the data set listed under Rattus norvegicus [13] and in the data set listed under Rattus norvegicus [14] was “Stable” in each case.

In the case of `Nc1ccc2ccccc2c1`, the Drug release entry in the data set filed under Rattus norvegicus [8], in the data set filed under Rattus norvegicus [9], in the data set filed under Rattus norvegicus [10], in the data set listed under Rattus norvegicus [11], in the data set listed under Rattus norvegicus [12] and in the data set listed under Rattus norvegicus [14] was “Stable” in each case.

As for `COc1ccc2cc(C(C)C(=O)N[C@@H](CC(C)C)C(=O)NCC(=O)NCC(=O)O)ccc2c1` (stereo in doubt; 1c), the Drug release in the data set filed under Rattus norvegicus [1], in the data set listed under Rattus norvegicus [2], in the data set listed under Rattus norvegicus [3], in the data set filed under Rattus norvegicus [4], in the data set listed under Rattus norvegicus [5] and in the data set filed under Rattus norvegicus [6] was under 1% throughout. For the same molecule, the Drug release in the data set filed under Rattus norvegicus [7] is recorded as under 1%.

As for `COc1ccc2cc(C(C)C(=O)NC(CC(C)C)C(=O)O)ccc2c1` (configuration not stated), the Drug release in the data set listed under Rattus norvegicus [1], in the data set listed under Rattus norvegicus [2], in the data set listed under Rattus norvegicus [3], in the data set filed under Rattus norvegicus [4], in the data set listed under Rattus norvegicus [5] and in the data set listed under Rattus norvegicus [6] was under 1% in each case. Besides, the Drug release in the data set listed under Rattus norvegicus [7] is under 1%.

Take `Nc1nc(N)c2nc(-c3ccccc3)c(N)nc2n1`: the Drug release entry in the data set listed under Rattus norvegicus [9], in the data set listed under Rattus norvegicus [10], in the data set listed under Rattus norvegicus [11] and in the data set filed under Rattus norvegicus [14] was “Stable” each time.

For `COc1ccc2cc(C(C)C(=O)O[C@@H](C)C(=O)O)ccc2c1` (stereo in doubt; 1r), the Drug release in the data set filed under Rattus norvegicus [1] came to 13%; in the data set filed under Rattus norvegicus [2], 1.4%; in the data set listed under Rattus norvegicus [3] it was 3%; in the data set listed under Rattus norvegicus [4], 0.6%; in the data set filed under Rattus norvegicus [5], 100%; in the data set filed under Rattus norvegicus [6] it was 15%. Moreover, the Drug release in the data set listed under Rattus norvegicus [7] was 100%.

With `Cc1cc(NS(=O)(=O)c2ccc(NC(=O)CC3=CC(=O)OC3=O)cc2)no1`, the Drug release was 7% in the data set listed under Rattus norvegicus [1]; 15% and 7% in the data set filed under Rattus norvegicus [2]; 8% in the data set listed under Rattus norvegicus [3]; 100% and 80% in the data set listed under Rattus norvegicus [4]; 84% in the data set filed under Rattus norvegicus [5]; 8% in the data set filed under Rattus norvegicus [6]. For the same molecule, in the data set filed under Rattus norvegicus [7], the Drug release was determined as 84%.

In the case of `COc1ccc2cc(C(C)C(=O)N[C@@H](Cc3ccc(O)cc3)C(=O)NCC(=O)NCC(=O)O)ccc2c1` (stereo in doubt; 1e), the Drug release in the data set listed under Rattus norvegicus [1], in the data set listed under Rattus norvegicus [2], in the data set filed under Rattus norvegicus [3], in the data set filed under Rattus norvegicus [4], in the data set filed under Rattus norvegicus [5] and in the data set listed under Rattus norvegicus [6] was under 1% in each case. The Drug release in the data set listed under Rattus norvegicus [7] is under 1%.

The values are drawn from ChEMBL document CHEMBL1125422, “Low molecular weight proteins as carriers for renal drug targeting. Preparation of drug-protein conjugates and drug-spacer derivatives and their catabolism in renal cortex homogenates and lysosomal lysates” (J Med Chem, 1992).
